Reference: ChEMBL document CHEMBL4359893, “Synthesis, structure-activity relationship and trypanocidal activity of pyrazole-imidazoline and new pyrazole-tetrahydropyrimidine hybrids as promising chemotherapeutic agents for Chagas disease” (Eur J Med Chem, 2019)

Legend:
[1] = molecular target: T1, Cruzipain (Trypanosoma cruzi, UniProt P25779); test: Irreversible inhibition of Trypanosoma cruzi cruzipain
[2] = Cytotoxicity against African green monkey Vero cells assessed as reduction in cell viability by measuring ATP level after 72 hrs by Celltiter-Glo assay; format: cell-based; settings: chlorocebus sabaeus
Procedure, shortened: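 Vero cells seeded at 1.5 × 10⁴ cells/well, exposed 24 h later to 1.95–500 µM compound for 72 h at 37 °C. Viability read as ATP luminescence (CellTiter-Glo). DMSO ≤1% as control. CC50 from linear regression; at least three independent assays in duplicate.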

[3] = system: Trypanosoma cruzi; test: Trypanocidal activity against Trypanosoma cruzi Y strain bloodstream trypomastigotes isolated from infected Swiss webster mouse cardiac cells assessed as reduction in parasite viability after 24 hrs by Celltiter-Glo assay; format: functional, organism-based
Procedure, shortened: (§1)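 Trypomastigotes at 1 × 10⁶ parasites/well treated 24 h at 37 °C with 0.41–100 µM compound. Y strain viability read by ATP luminescence (CellTiter-Glo); Dm28c-Luc viability read by luciferase activity. IC50/IC90 by linear regression. Benznidazole positive and DMSO ≤1% negative controls.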

[4] = system: Trypanosoma cruzi; test: Trypanocidal activity against luciferase expressing Trypanosoma cruzi Dm28c trypomastigotes isolated from infected Vero cells assessed as reduction in parasite viability after 24 hrs by luciferase-luminescence assay; format: functional, organism-based; procedure, shortened: as §1
[5] = system: Trypanosoma cruzi; test: Trypanocidal activity against intracellular amastigote stage of luciferase expressing Trypanosoma cruzi Dm28c infected in Vero cells assessed as reduction in parasite viability after 72 hrs in presence of luciferin by luciferase luminescence analysis
[6] = Selectivity index, ratio of CC50 for African green monkey Vero cells to IC50 for Trypanosoma cruzi Y strain bloodstream trypomastigotes isolated from infected Swiss webster mouse cardiac cells; format: toxicity; settings: read-out: Ratio CC50/IC50
[7] = Selectivity index, ratio of CC50 for African green monkey Vero cells to IC50 for luciferase expressing Trypanosoma cruzi Dm28c trypomastigotes isolated from infected Vero cells; format: toxicity; settings: read-out: Ratio CC50/IC50
[8] = Selectivity index, ratio of CC50 for African green monkey Vero cells to IC50 for intracellular amastigote stage of luciferase expressing Trypanosoma cruzi Dm28c infected in Vero cells; format: toxicity, cell-based; settings: read-out: Ratio CC50/IC50
[9] = Cytotoxicity against mouse cardiomyocytes infected with intracellular amastigote stage of Trypanosoma cruzi Y strain assessed as reduction in cardiomyocyte viability after 72 hrs by Celltiter-Glo assay; format: cell-based, Cardiac Muscle Cell
Procedure, shortened: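 Primary heart muscle cells from 18-day mouse fetuses, dissociated with trypsin/collagenase II, grown in DMEM with 7% FBS, 2% chicken embryo extract, 1 mM L-glutamine, antibiotics, 37 °C, 5% CO₂. Plated at 5 × 10⁴ cells/well and treated 72 h. Viability read by ATP luminescence. CC50 from linear regression; DMSO ≤1% control; at least three independent assays in duplicate.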

[10] = Selectivity index, ratio of CC50 for mouse cardiomyocyte infected with intracellular amastigote stage of Trypanosoma cruzi Y strain to IC50 for amastigote stage of Trypanosoma cruzi Y strain; format: toxicity, cell-based; settings: read-out: Ratio CC50/IC50
[11] = system: Trypanosoma cruzi; test: Potency index, ratio of compound IC90 to benznidazole IC90 for Trypanocidal activity against intracellular amastigote stage of luciferase expressing Trypanosoma cruzi Dm28c infected in Vero cells; format: functional
[12] = molecular target: T1, Cruzipain; test: Inhibition of Trypanosoma cruzi cruzipain assessed as reduction in enzymatic activity using Z-FR-AMC fluorogenic peptide substrate incubated for 45 mins by spectrophotometry analysis
Procedure, shortened: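 Soluble trypomastigote protein extract (lysis in Tris pH 8.0/NaCl/glycerol/Triton X-100, 25,000 g supernatant) used as enzyme source. Incubated with 30 µM Z-FR-AMC in 10 mM sodium acetate pH 5.0 with 1 mM DTT, co-incubated with inhibitor concentrations, 45 min at 37 °C. AMC release read by fluorescence. Substrate self-degradation and DMSO ≤1% controls.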

[13] = molecular target: Cruzipain (Trypanosoma cruzi) (UniProt P25779); test: Potency index, ratio of compound IC50 to E-64 IC50 for inhibition of Trypanosoma cruzi cruzipain
[14] = system: Trypanosoma cruzi; test: Trypanocidal activity against intracellular amastigote stage of Trypanosoma cruzi Y strain infected in Swiss webster cardiac cells assessed as reduction in parasite viability

T1 sequence (P25779 whole entry): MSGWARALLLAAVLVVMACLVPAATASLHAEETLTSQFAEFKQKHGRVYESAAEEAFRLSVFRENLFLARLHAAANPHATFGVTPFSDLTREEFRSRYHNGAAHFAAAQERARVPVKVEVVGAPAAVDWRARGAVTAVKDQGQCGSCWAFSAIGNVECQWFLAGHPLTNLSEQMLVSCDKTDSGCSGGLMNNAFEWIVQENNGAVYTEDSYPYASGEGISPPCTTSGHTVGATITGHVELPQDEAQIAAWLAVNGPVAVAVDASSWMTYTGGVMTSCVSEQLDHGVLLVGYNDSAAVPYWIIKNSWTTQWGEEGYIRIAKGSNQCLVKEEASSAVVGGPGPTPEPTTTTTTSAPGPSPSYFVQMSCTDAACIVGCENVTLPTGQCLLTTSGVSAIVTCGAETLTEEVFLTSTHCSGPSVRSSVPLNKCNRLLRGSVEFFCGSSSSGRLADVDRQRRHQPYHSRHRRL
Chain of Cruzipain (Trypanosoma cruzi) (P25779 123-467 limits assumed): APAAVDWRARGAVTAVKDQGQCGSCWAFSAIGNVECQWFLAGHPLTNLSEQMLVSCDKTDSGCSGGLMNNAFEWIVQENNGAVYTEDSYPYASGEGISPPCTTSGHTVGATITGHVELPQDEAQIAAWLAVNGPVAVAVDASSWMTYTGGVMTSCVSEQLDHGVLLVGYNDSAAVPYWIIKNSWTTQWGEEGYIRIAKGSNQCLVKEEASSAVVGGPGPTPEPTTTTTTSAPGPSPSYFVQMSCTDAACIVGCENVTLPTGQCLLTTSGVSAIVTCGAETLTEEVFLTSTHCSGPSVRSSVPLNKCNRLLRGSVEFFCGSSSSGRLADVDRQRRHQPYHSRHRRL

Row | Compound | IC50 [1] [µM] | CC50 at 72 h [2] [µM] | IC50 [3] [µM] | IC90 [3] [µM] | IC50 [4] [µM] | IC90 [4] [µM] | IC50 [5] [µM] | IC90 [5] [µM] | selectivity ratio [6] | selectivity ratio [7] | selectivity ratio [8] | CC50 at 72 h [9] [µM] | selectivity ratio [10] | Ratio [11] | IC50 [12] [µM] | Ratio IC50 [13] | IC50 [14] [µM]
1 | CC(C)C[C@H](NC(=O)[C@@H]1O[C@H]1C(=O)O)C(=O)NCCCCN=C(N)N | 3 | – | – | – | – | – | – | – | – | – | – | – | – | – | – | – | –
2 | COc1ccc(-n2ncc(C3=NCCCN3)c2N)cc1 | – | > 500 | > 100 | > 100 | > 100 | > 100 | > 100 | > 100 | – | – | – | – | – | – | – | – | –
3 | Nc1c(C2=NCCCN2)cnn1-c1ccc(Cl)c(Cl)c1 | – | > 500 | > 100 | > 100 | > 100 | > 100 | > 100 | > 100 | – | – | – | – | – | – | – | – | –
4 | Nc1c(C2=NCCCN2)cnn1-c1cc(Cl)cc(Cl)c1 | – | > 500 | > 100 | > 100 | > 100 | > 100 | > 100 | > 100 | – | – | – | – | – | – | – | – | –
5 | Nc1c(C2=NCCN2)cnn1-c1ccc(Cl)c(Cl)c1 | – | 244 | 28.3 | > 100 | 10.5 | 29 | 13.6 | 30.5 | 8.6 | 23.3 | 17.9 | 412 | 32.4 | 4.4 | 180 | 60 | 12.7
6 | Nc1c(C2=NCCCN2)cnn1-c1ccc(Br)cc1 | – | > 500 | > 100 | > 100 | > 100 | > 100 | > 100 | > 100 | – | – | – | – | – | – | – | – | –
7 | Nc1c(C2=NCCN2)cnn1-c1ccc(F)cc1 | – | > 500 | > 100 | > 100 | > 100 | > 100 | > 100 | > 100 | – | – | – | – | – | – | – | – | –
8 | Nc1c(C2=NCCN2)cnn1-c1ccccc1 | – | > 500 | > 100 | > 100 | > 100 | > 100 | 84.2 | > 100 | – | – | > 5.9 | – | – | – | – | – | –
9 | Nc1c(C2=NCCCN2)cnn1-c1ccccc1 | – | > 500 | > 100 | > 100 | > 100 | > 100 | > 100 | > 100 | – | – | – | – | – | – | – | – | –
10 | Nc1c(C2=NCCN2)cnn1-c1cc(Cl)cc(Cl)c1 | – | 257 | 30.9 | > 100 | 9.5 | 28.9 | 16.5 | 29.9 | 8.3 | 27.1 | 15.6 | 379 | 30.3 | 4.4 | 24 | 8 | 12.5
11 | Nc1c(C2=NCCN2)cnn1-c1ccc(Cl)cc1 | – | > 500 | 84.2 | > 100 | 78.9 | > 100 | > 100 | > 100 | > 5.9 | > 6.3 | – | – | – | – | – | – | –
12 | Nc1c(C2=NCCCN2)cnn1-c1cccc(Br)c1 | – | > 500 | > 100 | > 100 | > 100 | > 100 | > 100 | > 100 | – | – | – | – | – | – | – | – | –
13 | Nc1c(C2=NCCN2)cnn1-c1ccc(Br)cc1 | – | > 500 | 52.3 | > 100 | > 100 | > 100 | 84.2 | > 100 | > 9.5 | – | > 5.9 | – | – | – | – | – | –
14 | COc1ccc(-n2ncc(C3=NCCN3)c2N)cc1 | – | > 500 | > 100 | > 100 | > 100 | > 100 | 63.4 | > 100 | – | – | > 7.9 | – | – | – | – | – | –
15 | O=C(Cn1ccnc1[N+](=O)[O-])NCc1ccccc1 [BENZNIDAZOLE] | – | > 500 | 23.3 | > 100 | 19.1 | 94.1 | 1.9 | 6.9 | > 21.4 | > 26.3 | > 263 | > 500 | > 555 | – | – | – | 0.9
16 | Nc1c(C2=NCCN2)cnn1-c1cccc(Br)c1 | – | 352 | 27.7 | > 100 | > 100 | > 100 | 67.4 | > 100 | 12.7 | – | 5.2 | – | – | – | – | – | –
17 | Nc1c(C2=NCCCN2)cnn1-c1ccc(Cl)cc1 | – | > 500 | > 100 | > 100 | > 100 | > 100 | > 100 | > 100 | – | – | – | – | – | – | – | – | –
18 | Nc1c(C2=NCCCN2)cnn1-c1ccc(F)cc1 | – | > 500 | > 100 | > 100 | > 100 | > 100 | > 100 | > 100 | – | – | – | – | – | – | – | – | –
19 | Nc1c(C2=NCCCN2)cnn1-c1cccc(Cl)c1 | – | > 500 | > 100 | > 100 | > 100 | > 100 | > 100 | > 100 | – | – | – | – | – | – | – | – | –
20 | Nc1c(C2=NCCN2)cnn1-c1cccc(Cl)c1 | – | > 500 | 31.3 | > 100 | 53.3 | 81.1 | 20.6 | 55 | > 15.9 | 9.4 | > 24.3 | – | – | – | – | – | –
